Experimental data taken from ChEMBL document CHEMBL1157893, “The discovery and structure-activity relationships of pyrano[3,4-b]indole based inhibitors of hepatitis C virus NS5B polymerase” (Bioorg Med Chem Lett, 2010).
pEC50, pIC50: −log10 of the molar value.

What was measured:
[1] = Inhibition of HCV BK NS5B polymerase; design: species or system Hepatitis C virus (isolate BK)
Hepatitis C virus [2] = experiment: Inhibition of HCV 1b BB7 NS5B Cdelta21 polymerase expressed in Escherichia coli after 120 mins; type: functional, Hepatitis C virus subtype 1b; details: BB7, 2 h
In short: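 RdRp assay with 24 nM NS5BdCT21-His in 20 mM HEPES pH 7.5, 5 mM MgCl₂, 1 mM DTT, 0.05 mg/ml BSA and NTPs. Enzyme preincubated with compound (3 nM–30) 15 min at room temperature, then reacted 120 min at room temperature. Radiolabeled RNA collected on filters and counted by scintillation. IC50 from sigmoidal variable-slope dose–response fit, relative to no-compound controls.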

Hepatitis C virus [3] = experiment: Antiviral activity against HCV 1b BB7 infected in human HuH7 cells after 3 days by ELISA; type: functional, organism-based, Hepacivirus hominis; details: genotype 1b BB7, Huh-7, 72 h
In short: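 HCV replicon cells; viral replication measured by ELISA against NS5A.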

[4] = Cytotoxicity against human HuH7 cells assessed as BrdU incorporation in to cellular DNA by counter assay; type: cell-based, Huh-7
In short: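 General cytotoxicity counter assay run alongside the replicon assay, read out as BrdU incorporation into cellular DNA.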

Hepatitis C virus [5] = experiment: Antiviral activity against HCV 1b BB7 infected in human HuH7 cells assessed as total viral RNA level after 3 days by RT-PCR analysis; type: functional, Hepacivirus hominis, genotype 1b BB7, Huh-7
Hepatitis C virus [6] = experiment: Antiviral activity against HCV 1b BB7 infected in human HuH7 cells assessed as GAPDH RNA level after 3 days by RT-PCR analysis; type: functional, Hepacivirus hominis, genotype 1b BB7, Huh-7
[7] = Apparent permeability from apical to basolateral side of human Caco-2 cells; type: ADME, cell-based
[8] = Apparent permeability from basolateral to apical side of human Caco-2 cells; type: ADME, cell-based
[9] = Ratio of apparent permeability from basolateral to apical side over apical to basolateral side in human Caco-2 cells

| SMILES | pIC50 [1] | pIC50 (Hepatitis C virus [2]) | pEC50 (Hepatitis C virus [3]) | CC50 [4] | also measured |
| --- | --- | --- | --- | --- | --- |
| O=C(O)CC1(C2CC2)OCCc2c1[nH]c1c(Cl)ccc(Cl)c21 (stereo unspecified) | 5.14 |  |  |  |  |
| O=C(O)CC1(C2CCC2)OCCc2c1[nH]c1c(Cl)ccc(Cl)c21 (stereo unspecified) | 6.46 |  |  |  |  |
| CCC(C)C1(CC(=O)O)OCCc2c1[nH]c1c(C)ccc(C#N)c21 (racemic) | 5.49 | 5.31 |  |  |  |
| CCC[C@]1([C@H](NS(C)(=O)=O)C(=O)O)OCCc2c1[nH]c1c(C)ccc(C#N)c21 (racemic) |  | 5.22 | < 4.00 | > 100 µM |  |
| CCC[C@]1([C@H](NC(=O)OCC(C)C)C(=O)O)OCCc2c1[nH]c1c(C)ccc(C#N)c21 (racemic) |  | 5.02 | < 4.00 | > 100 µM |  |
| CC[C@H](C)[C@]1(CC(=O)O)OCCc2c1[nH]c1c(C)c(OCCn3cccn3)cc(C#N)c21 | 8.05 | 8.70 | 6.92 |  | Activity (Hepatitis C virus [5]): 0.02 µM; Activity (Hepatitis C virus [6]): >20 µM |
| CCC[C@]1([C@H](NC(=O)OC(C)C)C(=O)O)OCCc2c1[nH]c1c(C)ccc(C#N)c21 (racemic) |  | 4.96 | < 4.00 | > 100 µM |  |
| CCC[C@]1([C@@H](NC(=O)c2ccccc2)C(=O)O)OCCc2c1[nH]c1c(C)ccc(C#N)c21 (racemic) |  | < 4.52 | < 4.00 | > 100 µM |  |
| CC[C@H](C)[C@]1(CC(=O)O)OCCc2c1[nH]c1c(C)ccc(C#N)c21 | 6.89 | 6.59 | 5.66 |  | Activity (Hepatitis C virus [5]): 2.1 µM; Activity (Hepatitis C virus [6]): >10 µM |
| CCC[C@]1([C@@H](NC(C)=O)C(=O)O)OCCc2c1[nH]c1c(C)ccc(C#N)c21 (racemic) |  | 4.77 | < 4.00 | > 100 µM |  |
| CCC[C@]1([C@H](NC(=O)OCc2ccccc2)C(=O)O)OCCc2c1[nH]c1c(C)ccc(C#N)c21 (racemic) |  | 6.14 | 4.46 | 45 µM |  |
| CCC(C)C1(CC(=O)O)OCCc2c1[nH]c1c(Cl)ccc(Cl)c21 (stereo unspecified) | 6.82 |  |  |  |  |
| CCCCS(=O)(=O)N[C@H](C(=O)O)[C@@]1(CCC)OCCc2c1[nH]c1c(C)ccc(C#N)c21 (racemic) |  | 5.44 | < 4.00 | > 100 µM |  |
| C=CCOC(=O)N[C@H](C(=O)O)[C@@]1(CCC)OCCc2c1[nH]c1c(C)ccc(C#N)c21 (racemic) |  | 5.23 | < 4.00 | > 100 µM |  |
| O=C(O)CC1(C2CCCCC2)OCCc2c1[nH]c1c(Cl)ccc(Cl)c21 (stereo unspecified) | < 4.52 |  |  |  |  |
| CC1(CC(=O)O)OCCc2c1[nH]c1c(Cl)ccc(Cl)c21 (stereo unspecified) | 4.57 |  |  |  |  |
| O=C(O)CC1(CC2CC2)OCCc2c1[nH]c1c(Cl)ccc(Cl)c21 (stereo unspecified) | 5.72 |  |  |  |  |
| COCC1(CC(=O)O)OCCc2c1[nH]c1c(Cl)ccc(Cl)c21 (stereo unspecified) | < 4.52 |  |  |  |  |
| CCCCS(=O)(=O)N[C@@H](C(=O)O)[C@@]1(CCC)OCCc2c1[nH]c1c(C)ccc(C#N)c21 (racemic) |  | 4.66 | < 4.00 | > 100 µM |  |
| CCC[C@]1(CC(=O)O)OCCc2c1[nH]c1c(C)ccc(C#N)c21 | 6.52 | 6.40 | 4.88 | > 100 µM | Activity (Hepatitis C virus [5]): 4.8 µM; Activity (Hepatitis C virus [6]): >160 µM; Papp A→B [7]: 240 nm/s; Papp B→A [8]: 22 nm/s; efflux ratio [9]: 0.09 |
| CSCC1(CC(=O)O)OCCc2c1[nH]c1c(Cl)ccc(Cl)c21 (stereo unspecified) | 5.15 |  |  |  |  |
| CCC1(CC(=O)O)OCCc2c1[nH]c1c(Cl)ccc(Cl)c21 (stereo unspecified) | 5.20 |  |  |  |  |
| CCCC1(CC(=O)O)OCCc2c1[nH]c1c(Cl)ccc(Cl)c21 (stereo unspecified) | 6.43 |  |  |  |  |

| SMILES | pIC50 [1] | pIC50 (Hepatitis C virus [2]) | pEC50 (Hepatitis C virus [3]) | CC50 [4] | also measured |
| --- | --- | --- | --- | --- | --- |
| CCC[C@]1([C@@H](NS(=O)(=O)c2ccccc2)C(=O)O)OCCc2c1[nH]c1c(C)ccc(C#N)c21 (racemic) |  | 4.80 | < 4.00 | > 100 µM |  |
| CCC[C@]1(C(=O)O)OCCc2c1[nH]c1c(C)ccc(C#N)c21 | 6.15 |  |  |  | Activity (Hepatitis C virus [5]): 12 µM; Activity (Hepatitis C virus [6]): >30 µM; Papp A→B [7]: 32 nm/s; Papp B→A [8]: 242 nm/s; efflux ratio [9]: 7.5 |
| CC(C#N)C1(CC(=O)O)OCCc2c1[nH]c1c(Cl)ccc(Cl)c21 (stereo unspecified) | 6.52 |  |  |  |  |
| Cc1ccc(C#N)c2c3c([nH]c12)[C@](CC(=O)O)(C1CCC1)OCC3 | 6.40 | 5.96 | 4.53 |  |  |
| CCC[C@]1([C@H](NC(=O)c2ccccc2)C(=O)O)OCCc2c1[nH]c1c(C)ccc(C#N)c21 (racemic) |  | 5.35 | < 4.00 | > 100 µM |  |
| COCCC1(CC(=O)O)OCCc2c1[nH]c1c(Cl)ccc(Cl)c21 (stereo unspecified) | < 4.62 |  |  |  |  |
| CCCCC(=O)N[C@H](C(=O)O)[C@@]1(CCC)OCCc2c1[nH]c1c(C)ccc(C#N)c21 (racemic) |  | 5.30 | < 4.00 | > 100 µM |  |
| CCC[C@]1([C@H](NC(=O)OC)C(=O)O)OCCc2c1[nH]c1c(C)ccc(C#N)c21 (racemic) |  | 5.25 | < 4.00 | > 100 µM |  |
| CCC[C@]1([C@H](NC(=O)OCC)C(=O)O)OCCc2c1[nH]c1c(C)ccc(C#N)c21 (racemic) |  | 5.14 | < 4.00 | > 100 µM |  |
| CCC[C@]1([C@H](NS(=O)(=O)c2ccccc2)C(=O)O)OCCc2c1[nH]c1c(C)ccc(C#N)c21 (racemic) |  | 5.40 | < 4.00 | > 100 µM |  |
| CCC[C@]1([C@@H](NS(C)(=O)=O)C(=O)O)OCCc2c1[nH]c1c(C)ccc(C#N)c21 (racemic) |  | 4.89 | < 4.00 | > 100 µM |  |
| O=C(O)CC1(CCC(F)(F)F)OCCc2c1[nH]c1c(Cl)ccc(Cl)c21 (stereo unspecified) | 6.40 |  |  |  |  |
| CCOCC1(CC(=O)O)OCCc2c1[nH]c1c(Cl)ccc(Cl)c21 (stereo unspecified) | 4.59 |  |  |  |  |
| O=C(O)CC1(CC2CCCC2)OCCc2c1[nH]c1c(Cl)ccc(Cl)c21 (stereo unspecified) | 5.03 |  |  |  |  |
| CCC[C@]1(CC(=O)O)OCCc2c1[nH]c1c(C)c(OCCn3cccn3)cc(C#N)c21 | 7.92 | 8.30 | 6.06 |  | Activity (Hepatitis C virus [5]): 0.14 µM; Activity (Hepatitis C virus [6]): >90 µM |
| CCC[C@]1([C@H](NC(=O)OC(C)(C)C)C(=O)O)OCCc2c1[nH]c1c(C)ccc(C#N)c21 (racemic) |  | 4.74 | < 4.00 | > 100 µM |  |
| CCCCC1(CC(=O)O)OCCc2c1[nH]c1c(Cl)ccc(Cl)c21 (stereo unspecified) | 6.12 |  |  |  |  |
| O=C(O)CC1(C2CCCC2)OCCc2c1[nH]c1c(Cl)ccc(Cl)c21 (stereo unspecified) | 5.48 |  |  |  |  |
| CC/C=C/C1(CC(=O)O)OCCc2c1[nH]c1c(Cl)ccc(Cl)c21 (stereo unspecified) | 5.77 |  |  |  |  |
| CCCCC(=O)N[C@@H](C(=O)O)[C@@]1(CCC)OCCc2c1[nH]c1c(C)ccc(C#N)c21 (racemic) |  | < 4.52 | < 4.00 | > 100 µM |  |
| CCC[C@]1([C@H](NC(C)=O)C(=O)O)OCCc2c1[nH]c1c(C)ccc(C#N)c21 (racemic) |  | 5.77 | < 4.00 | > 100 µM |  |
| CC(C)C1(CC(=O)O)OCCc2c1[nH]c1c(Cl)ccc(Cl)c21 (stereo unspecified) | 5.15 |  |  |  |  |
